The source made the active and inactive calls. The calls are words filed in the database; no cut-off is given here.
Legend:
Tubulin (Homo sapiens) [1] = target: T1, Tubulin (Homo sapiens) (UniProt P68371+Q9H4B7+P0DPH7+P68366+Q13509+Q71U36+P04350+Q3ZCM7+P07437+P68363+Q9BQE3+Q6PEY2+Q13885+Q9BVA1+Q9BUF5); test: Inhibition of [3H]colchicine binding to tubulin (unknown origin) at 25 uM relative to control; format: protein-complex assay
How it was run: (§1)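 Colchicine-site competition: 0.5 μM tubulin with 5.0 μM [3H]colchicine and inhibitor at 5.0 μM, or 25 μM where stated.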

VL51 [2] = test: Induction of cell cycle arrest in human VL51 cells assessed as accumulation of cells at G2/M phase at 5 uM incubated for 24 hrs by PI staining based flow cytometry analysis; format: functional
How it was run: (§2)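 Seeding in 6-well plates, 2 mL medium: A549 5×10^4, CCRF-CEM 2.5×10^5, VL51 2.0×10^5. 24 h treatment, A549 detached with trypsin-EDTA. Cells fixed in 70% ice-cold ethanol, PI-labelled, analysed by flow cytometry. Mean of two independent experiments.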

[3] = Cytotoxicity against resting human PBL cells assessed as inhibition of cell growth measured after 72 hrs by MTT assay; format: toxicity, cell-based; settings: resting human peripheral blood lymphocytes (PBL)
VL51 [4] = test: Induction of cell cycle arrest in human VL51 cells assessed as increase in mitotic cells at 0.5 to 1 uM incubated for 24 hrs by PI staining based flow cytometry analysis; format: functional; settings: dose 0.5-1 µM
Tubulin (Homo sapiens) [5] = target: T1, Tubulin (Homo sapiens); test: Inhibition of [3H]colchicine binding to tubulin (unknown origin) at 5 uM relative to control; format: protein-complex assay; how it was run: as §1
[6] = Cytotoxicity against PHA-induced human PBL cells assessed as inhibition of cell growth measured after 72 hrs by MTT assay; format: toxicity, cell-based; settings: PHA-induced human peripheral blood lymphocytes (PBL)
CCRF-CEM = test: Induction of cell cycle arrest in human CCRF-CEM cells assessed as accumulation of cells at G2/M phase at 10 uM incubated for 24 hrs by PI staining based flow cytometry analysis; format: functional; how it was run: as §2
Tubulin = test: Inhibition of tubulin assembly (unknown origin); format: protein-complex assay, Homo sapiens
VL51 [7] = test: Induction of mitochondrial membrane potential depolarization in human VL51 cells at 0.5 to 1 uM measured after 24 hrs by JC-1 fluorescent dye based flow cytometry analysis; format: functional, cell-based; settings: dose 0.5-1 µM
How it was run: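 VL51 cells treated 24 h at 0.5 and 1.0 μM, labelled with JC-1, analysed by flow cytometry in FL1 and FL2 channels.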

A549 = test: Induction of cell cycle arrest in human A549 cells assessed as accumulation of cells at G2/M phase at 5 uM incubated for 24 hrs by PI staining based flow cytometry analysis; format: functional; how it was run: as §2

inhibition (Tubulin (Homo sapiens) [1]) [%]	inhibition (Tubulin (Homo sapiens) [5]) [%]	IC50 (Tubulin) [µM]	Compound	Activity (VL51 [2])	IC50 at 72 h [3] [µM]	Activity (VL51 [4])	IC50 at 72 h [6] [µM]	Activity (CCRF-CEM)	Activity (VL51 [7])	Activity (A549)
19	1.8	1.1	COc1ccc(Cn2cc3c(c2-c2ccccc2)CCCc2cnoc2-3)cc1	Active	> 10	inactive	> 10	Active	inactive	Active
	7.7	4.6	COc1ccc(Cn2cc3c(c2-c2ccc(OC)cc2)CCCc2cnoc2-3)cc1							

From ChEMBL document CHEMBL5321217, “Identification of pyrrolo[3',4':3,4]cyclohepta[1,2-d][1,2]oxazoles as promising new candidates for the treatment of lymphomas” (Eur J Med Chem, 2023)
